Measurements: ChEMBL document CHEMBL1926614, “Substituted thiazoles V. synthesis and antitumor activity of novel thiazolo[2,3-b]quinazoline and pyrido[4,3-d]thiazolo[3,2-a]pyrimidine analogues” (2012)

How the values were obtained:
Format in all cases: functional
SF-268 = assay: Growth inhibition of human SF268 cells at 10 uM after 48 hrs by coulter counting; details: SF-268, 48 h, read-out: GI
Method in brief: (§1)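 Single-dose primary screen across the full NCI 60-cell-line panel. Stocks were made in DMSO and diluted in PBS to a final DMSO below 1%. Cultures at 6 × 10⁴ cells/ml were run in duplicate wells alongside PBS/DMSO vehicle controls at 37 °C in humidified 5% CO₂. Data were expressed as percent growth of treated cells.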

RPMI-8226 = assay: Growth inhibition of human RPMI8226 cells at 10 uM after 48 hrs by coulter counting; details: RPMI-8226, 48 h, read-out: GI; method in brief: as §1
SK-MEL-5 = assay: Growth inhibition of human SK-MEL-5 cells at 10 uM after 48 hrs by coulter counting; details: SK-MEL-5, 48 h, read-out: GI; method in brief: as §1
DU-145 = assay: Growth inhibition of human DU145 cells at 10 uM after 48 hrs by coulter counting; details: DU-145, 48 h, read-out: GI; method in brief: as §1
UACC-257 = assay: Growth inhibition of human UACC257 cells at 10 uM after 48 hrs by coulter counting; details: UACC-257, 48 h, read-out: GI
Method in brief: (§2)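 Single-dose screen in the NCI 60 human tumor cell line panel (nine subpanels). Compounds dissolved in DMSO and diluted in phosphate buffered saline, keeping final DMSO below 1%. Added in duplicate wells to cells at 6 × 10⁴ cells/ml. Controls held PBS and DMSO at matching dilutions. Incubated at 37 °C, humidified, 5% CO₂. Reported as percent growth of treated cells.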

HCC 2998 = assay: Growth inhibition of human HCC2998 cells at 10 uM after 48 hrs by coulter counting; details: HCC 2998, 48 h, read-out: GI; method in brief: as §1
SNB-75 = assay: Growth inhibition of human SNB75 cells at 10 uM after 48 hrs by coulter counting; details: SNB-75, 48 h, read-out: GI; method in brief: as §1
U-251 = assay: Growth inhibition of human U251 cells at 10 uM after 48 hrs by coulter counting; details: U-251, 48 h, read-out: GI; method in brief: as §2
HL-60(TB) = assay: Growth inhibition of human HL-60(TB) cells at 10 uM after 48 hrs by coulter counting; details: HL-60, 48 h, read-out: GI
Method in brief: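 Test compound was dissolved in DMSO and diluted in phosphate-buffered saline to a final DMSO level below 1%. Dilutions were plated in duplicate with cell culture at 6 × 10⁴ cells/ml. Vehicle controls held PBS and DMSO at matching dilutions. Incubation was at 37 °C, humidified, under 5% CO₂. Data were reported as percent growth of treated cells.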

MCF7 = assay: Growth inhibition of human MCF7 cells at 10 uM after 48 hrs by coulter counting; details: MCF7, 48 h, read-out: GI; method in brief: as §1
A549 = assay: Growth inhibition of human A549 cells at 10 uM after 48 hrs by coulter counting; details: A549, 48 h, read-out: GI; method in brief: as §1
MOLT-4 = assay: Growth inhibition of human MOLT4 cells at 10 uM after 48 hrs by coulter counting; details: MOLT-4, 48 h, read-out: GI; method in brief: as §1
IGROV-1 = assay: Growth inhibition of human IGROV1 cells at 10 uM after 48 hrs by coulter counting; details: IGROV-1, 48 h, read-out: GI; method in brief: as §1
NCI-H522 = assay: Growth inhibition of human NCI-H522 cells at 10 uM after 48 hrs by coulter counting; details: NCI-H522, 48 h, read-out: GI; method in brief: as §1
SK-MEL-28 = assay: Growth inhibition of human SK-MEL-28 cells at 10 uM after 48 hrs by coulter counting; details: SK-MEL-28, 48 h, read-out: GI; method in brief: as §1
EKVX = assay: Growth inhibition of human EKVX cells at 10 uM after 48 hrs by coulter counting; details: read-out: GI; method in brief: as §1
HCT-116 = assay: Growth inhibition of human HCT116 cells at 10 uM after 48 hrs by coulter counting; details: HCT-116, 48 h, read-out: GI; method in brief: as §1
NCI/ADR-RES = assay: Growth inhibition of human NCI/ADR-RES cells at 10 uM after 48 hrs by coulter counting; details: read-out: GI; method in brief: as §1
UO-31 = assay: Growth inhibition of human UO31 cells at 10 uM after 48 hrs by coulter counting; details: UO-31, 48 h, read-out: GI; method in brief: as §2
OVCAR-4 = assay: Growth inhibition of human OVCAR4 cells at 10 uM after 48 hrs by coulter counting; details: OVCAR-4, 48 h, read-out: GI; method in brief: as §1
SNB-19 = assay: Growth inhibition of human SNB19 cells at 10 uM after 48 hrs by coulter counting; details: SNB-19, 48 h, read-out: GI; method in brief: as §1
[1] = Growth inhibition of human NCI-322M cells at 10 uM after 48 hrs by coulter counting; details: read-out: GI; method in brief: as §1
SF-295 = assay: Growth inhibition of human SF295 cells at 10 uM after 48 hrs by coulter counting; details: SF-295, 48 h, read-out: GI; method in brief: as §1
KM12 = assay: Growth inhibition of human KM12 cells at 10 uM after 48 hrs by coulter counting; details: KM12, 48 h, read-out: GI; method in brief: as §1
BT-549 = assay: Growth inhibition of human BT549 cells at 10 uM after 48 hrs by coulter counting; details: BT-549, 48 h, read-out: GI; method in brief: as §1
NCI-H226 = assay: Growth inhibition of human NCI-H226 cells at 10 uM after 48 hrs by coulter counting; details: NCI-H226, 48 h, read-out: GI; method in brief: as §1
M14 = assay: Growth inhibition of human M14 cells at 10 uM after 48 hrs by coulter counting; details: M14, 48 h, read-out: GI; method in brief: as §1
CCRF-CEM = assay: Growth inhibition of human CCRF-CEM cells at 10 uM after 48 hrs by coulter counting; details: read-out: GI; method in brief: as §1
T47D = assay: Growth inhibition of human T47D cells at 10 uM after 48 hrs by coulter counting; details: read-out: GI; method in brief: as §2
A498 = assay: Growth inhibition of human A498 cells at 10 uM after 48 hrs by coulter counting; details: A498, 48 h, read-out: GI; method in brief: as §1
UACC-62 = assay: Growth inhibition of human UACC62 cells at 10 uM after 48 hrs by coulter counting; details: UACC-62, 48 h, read-out: GI; method in brief: as §2
ACHN = assay: Growth inhibition of human ACHN cells at 10 uM after 48 hrs by coulter counting; details: read-out: GI; method in brief: as §1
HT-29 = assay: Growth inhibition of human HT-29 cells at 10 uM after 48 hrs by coulter counting; details: HT-29, 48 h, read-out: GI; method in brief: as §1
LOX IMVI = assay: Growth inhibition of human LOXIMVI cells at 10 uM after 48 hrs by coulter counting; details: read-out: GI; method in brief: as §1
CAKI-1 = assay: Growth inhibition of human Caki1 cells at 10 uM after 48 hrs by coulter counting; details: CAKI-1, 48 h, read-out: GI; method in brief: as §1
K562 = assay: Growth inhibition of human K562 cells at 10 uM after 48 hrs by coulter counting; details: K562, 48 h, read-out: GI; method in brief: as §1
MDA-MB-435 = assay: Growth inhibition of human MDA-MB-435 cells at 10 uM after 48 hrs by coulter counting; details: MDA-MB-435, 48 h, read-out: GI; method in brief: as §1
SK-MEL-2 = assay: Growth inhibition of human SK-MEL-2 cells at 10 uM after 48 hrs by coulter counting; details: SK-MEL-2, 48 h, read-out: GI; method in brief: as §1
NCI-H23 = assay: Growth inhibition of human NCI-H23 cells at 10 uM after 48 hrs by coulter counting; details: NCI-H23, 48 h, read-out: GI; method in brief: as §1

COc1cc(/C=C2\CCCC3=C2N=C2SC=C(C)N2C3c2cc(OC)c(OC)c(OC)c2)cc(OC)c1OC (centres undefined)
inhibition of growth at 10 µM (SF-268): > 10% | inhibition of growth at 10 µM (RPMI-8226): > 10% | inhibition of growth at 10 µM (SK-MEL-5): > 10% | inhibition of growth at 10 µM (DU-145): > 10% | inhibition of growth at 10 µM (UACC-257): > 10% | inhibition of growth at 10 µM (HCC 2998): > 10% | inhibition of growth at 10 µM (SNB-75): > 10% | inhibition of growth at 10 µM (U-251): > 10% | inhibition of growth at 10 µM (HL-60(TB)): > 10% | inhibition of growth at 10 µM (MCF7): > 10% | inhibition of growth at 10 µM (A549): > 10% | inhibition of growth at 10 µM (MOLT-4): > 10% | inhibition of growth at 10 µM (IGROV-1): > 10% | inhibition of growth at 10 µM (NCI-H522): > 10% | inhibition of growth at 10 µM (SK-MEL-28): > 10% | inhibition of growth at 10 µM (EKVX): > 10% | inhibition of growth at 10 µM (HCT-116): > 10% | inhibition of growth at 10 µM (NCI/ADR-RES): > 10% | inhibition of growth at 10 µM (UO-31): 20% | inhibition of growth at 10 µM (OVCAR-4): > 10% | inhibition of growth at 10 µM (SNB-19): > 10% | inhibition of growth at 10 µM [1]: > 10% | inhibition of growth at 10 µM (SF-295): > 10% | inhibition of growth at 10 µM (KM12): > 10% | inhibition of growth at 10 µM (BT-549): > 10% | inhibition of growth at 10 µM (NCI-H226): > 10% | inhibition of growth at 10 µM (M14): > 10% | inhibition of growth at 10 µM (CCRF-CEM): > 10% | inhibition of growth at 10 µM (T47D): > 10% | inhibition of growth at 10 µM (A498): > 10% | inhibition of growth at 10 µM (UACC-62): > 10% | inhibition of growth at 10 µM (ACHN): > 10% | inhibition of growth at 10 µM (HT-29): > 10% | inhibition of growth at 10 µM (LOX IMVI): > 10% | inhibition of growth at 10 µM (CAKI-1): > 10% | inhibition of growth at 10 µM (K562): > 10% | inhibition of growth at 10 µM (MDA-MB-435): > 10% | inhibition of growth at 10 µM (SK-MEL-2): > 10% | inhibition of growth at 10 µM (NCI-H23): > 10%
